# KCNK3 block = human KCNK3 channel inhibitors, primary screen, CHO cells, FluxOR thallium flux, B-score. B-score at 10 µM. Potassium channel subfamily K member 3 (Homo sapiens), O14649. AID 602410, 2012. actives 0.84% (n = 340,000). FluxOR fluorescence; active compounds read low;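 active = B-score under library mean minus 4 SD, starting fluorescence ratio at most library mean plus 5 SD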;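 note: more negative B-score means stronger inhibition of thallium flux through KCNK3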
# Target sequence (O14649 whole entry, looked up): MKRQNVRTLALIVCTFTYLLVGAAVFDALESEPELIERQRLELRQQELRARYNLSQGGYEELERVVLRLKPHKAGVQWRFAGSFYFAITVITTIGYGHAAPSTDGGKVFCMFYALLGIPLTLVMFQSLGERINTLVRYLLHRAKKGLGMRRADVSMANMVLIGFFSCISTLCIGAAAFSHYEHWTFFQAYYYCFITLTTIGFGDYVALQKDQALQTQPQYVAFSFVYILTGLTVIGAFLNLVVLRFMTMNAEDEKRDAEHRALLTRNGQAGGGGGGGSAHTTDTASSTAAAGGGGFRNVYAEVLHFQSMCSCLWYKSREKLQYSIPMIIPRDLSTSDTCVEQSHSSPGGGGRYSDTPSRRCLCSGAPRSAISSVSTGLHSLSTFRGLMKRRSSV
# hERG protect = hERG rescue from dofetilide block, primary screen, cell-based, CHO-hERG, FluxOR thallium flux, dofetilide IC70; Voltage-gated inwardly rectifying potassium channel KCNH2 (Homo sapiens), Q12809; dofetilide IC70 present; activation (rescue from dofetilide block), less the hit threshold, % at 10 µM; actives 0.51% (n = 310,000); AID 1511, 2009;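 active = activation above the mean of controls blocked by dofetilide plus 5 SD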;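 note: thallium influx through hERG after potassium depolarization seen as dye fluorescence rise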
# KCNQ1 act = potentiators or activators of KCNQ1 channel, primary screen, cell-based, thallium flux, high-throughput; CHO-K1 KCNQ1, thallium flux FluxOR fluorescence; active compounds read high; Potassium voltage-gated channel subfamily KQT member 1 (Homo sapiens), P51787; B-score at 10 µM; AID 2648, 2010; actives 0.35% (n = 310,000);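 active = fluorescence ratio B-score, a plate-corrected score, at least three library SD, with initial intensity B-score within 5 SD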
#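 Assay system: CHO-K1 cells stably expressing KCNQ1. Medium: assay buffer for compound exposure, DMSO matched across wells. Timing: 37 °C overnight plating, 90-min dark dye load, 20-min compound pretreatment. Signal: kinetic FluxOR fluorescence, 10 s baseline plus 110 s post-stimulus.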
# Kir21 block = inhibitors of mouse Kir2.1 inward-rectifier potassium channel. B-score at 10 µM. actives 0.85% (n = 310,000). HEK293-Kir2.1, FluxOR thallium flux fluorescence; active compounds read low. Inward rectifier potassium channel 2 (Mus musculus), P35561;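 active = fluorescence ratio B-score at or below minus 3 SD of library scores, with starting-brightness B-score within 2 SD, cut at about -4.2 in these data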;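 note: channel flux triggered by added potassium and thallium sulfate stimulus; B-score of peak minus minimum fluorescence over baseline after thallium stimulus; more negative B-score means stronger Kir2.1 block with less thallium influx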
# KCNQ1 block = inhibitors of human KCNQ1 channel, primary screen, cell-based, thallium flux, high-throughput; Potassium voltage-gated channel subfamily KQT member 1 (Homo sapiens), P51787; CHO-K1 KCNQ1, FluxOR thallium flux fluorescence; active compounds read high; B-score at 10 µM; actives 1.3% (n = 310,000); AID 2642, 2010;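 active = compounds whose thallium flux B-score, printed positive for inhibition, exceeds three library SD while starting fluorescence stays within three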;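 note: channel opened by potassium depolarization with thallium stimulus after 20 min compound exposure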
# KCNK9 inh = KCNK9 potassium channel inhibitors, primary screen, HEK293 cells, thallium flux; AID 488922, 2010; B-score at 10 µM; actives 1.2% (n = 310,000); FluxOR thallium flux fluorescence; active compounds read low; Potassium channel subfamily K member 9 (Homo sapiens), Q9NPC2;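 active = ratio B-score over 3 SD below the library mean, with starting fluorescence within 5 SD of its mean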;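 note: negative B-score means less thallium flux so channel inhibition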
# KCNK9 block conf = KCNK9 potassium channel inhibitors, confirmation, HEK293 cells, thallium flux, duplicate. shares compounds with KCNK9 inh. actives 43% (n = 4,900). inhibition, % at 10 µM. FluxOR thallium flux fluorescence;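 active = thallium signal inhibited by more than 5 SD of the compound-free buffer control wells, on both duplicate plates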;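 note: 0% = assay buffer control wells without compound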
# Kir2-1 spec = mouse Kir2.1 channel inhibition, confirmation, selectivity assay for KCNK9 modulator project, cell-based, HEK293, thallium flux. shares compounds with KCNK9 inh. Kir2.1 cells, FluxOR thallium flux fluorescence. inhibition, % at 10 µM. actives 4% (n = 4,900);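 active = thallium signal drop more than 5 SD beyond the mean of the no-compound control wells, seen in both duplicate plates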;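 note: signal is fluorescence rise after thallium addition divided by baseline fluorescence; plate controls were assay buffer only for no effect and full block by chlorpromazine control for full effect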
# KCNK9 uninduced = thallium flux in non-induced HEK293 cells, confirmation, counter-screen for KCNK9 inhibitor project, cell-based, second counter screen, non-induced KCNK9-HEK293; AID 492997, 2010; FluxOR thallium flux; inhibition, % at 10 µM; actives 40% (n = 4,900); shares compounds with KCNK9 inh;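 active = thallium signal drop beyond 5 SD of the untreated control mean, on both duplicate plates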;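 note: plate controls were buffer only IC0 wells for no effect and SID17386958 at its maximal inhibitory level for full effect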
# Active calls of the source: *; i = inactive; · = not tested or not shown. Rows were chosen to be rich in hits. Some 3.7% of all compounds tested hit in one or more screens of this group.
SMILES,KCNK3 block,hERG protect,KCNQ1 act,Kir21 block,KCNQ1 block,KCNK9 inh,KCNK9 block conf,Kir2-1 spec,KCNK9 uninduced
CSCCC(NC(=O)c1ccccc1Cl)C(=O)Nc1ccc(C)c(S(=O)(=O)N2CCOCC2)c1 (stereo not drawn),i,-12,i,0.42,i,i,·,·,·
Cc1ccccc1NC1=C(C(=O)c2ccccc2)N(C)S(=O)(=O)c2ccccc21,-9*,-11,i,0.34,i,-12*,32%*,i,38%*
NC(=O)CSc1nc2c(sc3ccccc32)c(=O)n1CCCC(=O)NCC1CCCO1 (stereo not drawn),i,-8,i,-0.18,i,i,·,·,·
CC1SCC(NC(=O)c2cccc(Cl)c2)CS1 (stereo not drawn),i,-9,i,-0.16,i,-10*,44%*,i,26%*
COc1ccc(/C=C2\SC(=S)N(CCC(=O)Nc3ccccc3C(=O)O)C2=O)cc1,i,-1,i,-0.16,i,i,i,i,i
COC(=O)c1ccc(Sc2ccccc2NS(=O)(=O)c2ccc(OC)cc2)nc1,i,-9,i,1.2,i,i,·,·,·
Cc1ccc(-c2csc3ncn(CC(=O)N4CCOCC4)c(=O)c23)cc1C,i,-7,i,-0.68,i,i,·,·,·
O=C(CCOc1ccccc1)NNC(=O)c1ccccc1,i,·,·,·,·,·,·,·,·
CCOC(=O)C1(CCCc2ccccc2)CCN(C2CCSCC2)CC1,i,-13,i,-1.8,i,i,i,i,i
CCOc1ccc(C(=O)OCC(=O)N2CCCC2)cc1,i,-13,i,-0.26,i,i,·,·,·
O=C(CN1CCN(c2ccc(O)cc2)CC1)NC(=O)NCc1ccco1,i,-5,i,1.2,i,i,·,·,·
Cc1ccc(SCc2ccc(C(=O)N3CCCC3)cc2)cc1,i,5.7*,i,-1.7,i,i,i,i,i
Clc1ccc(C2[C@H]3CN(Cc4ccc(-c5ccccc5)cc4)[C@H](c4ccccc4)C34CC2(c2ccccc2)C4)cn1 (stereo partly drawn),·,-7,i,0.01,i,i,·,·,·
COC(=O)c1cc(=O)n(Cc2ccc(OC)cc2)c(=NCc2ccc(OC)cc2)s1,i,-15,i,1.6,i,i,i,i,i
O=C(CSc1c(Cl)cccc1Cl)N1CCC(c2nc3ccccc3s2)CC1,i,-6,i,0.91,i,i,·,·,·
Cc1nn(-c2ccccc2)c(N2CCCC2)c1/C=N/NC(=S)Nc1ccccc1C(F)(F)F,i,-3,i,0.09,i,-9.1*,44%*,i,i
O=C(C1CCCN(S(=O)(=O)c2cccc3nsnc23)C1)N1CCc2ccccc21 (stereo not drawn),i,-8,i,0.03,i,i,i,i,i
CCC1(CC)NC(=O)N(CC(=O)OCC(=O)Nc2ncc(Cl)cc2Cl)C1=O,i,-12,i,-0.14,i,i,·,·,·
Cc1ccc(C2=NN(C(=O)CCC(=O)O)C(c3ccc4c(c3)OCO4)C2)cc1 (stereo not drawn),i,-8,i,-0.92,i,i,·,·,·
CCOc1ccccc1NC(=O)Cc1coc2ccc(C)cc12,i,-3,i,-1.2,i,-11*,25%*,i,43%*
CCCCOC(=O)c1ccc(NC(=O)c2ccccc2OC)cc1,i,-9,i,-0.67,i,-9.2*,74%*,i,32%*
Cc1cccc(C(=O)Nc2ccc(C(=O)c3ccccc3)cc2)c1,i,-3,i,-0.03,i,-15*,60%*,i,27%*
O=C(NCC(c1ccco1)N1CCN(c2ccccc2F)CC1)c1ccco1 (stereo not drawn),i,-11,i,0.75,i,i,·,·,·
CCCCCCCCN1[C@@H](CC(=O)OC)c2cc(C(F)(F)F)ccc2S1(=O)=O,i,-10,i,2.2,i,i,i,i,i
CCc1ccc(N(C(=O)CNC(=O)c2ccco2)C(C(=O)NC2CCCC2)c2ccncc2)cc1 (stereo not drawn),i,-7,i,0.15,i,i,·,·,·
SMILES,KCNK3 block,hERG protect,KCNQ1 act,Kir21 block,KCNQ1 block,KCNK9 inh,KCNK9 block conf,Kir2-1 spec,KCNK9 uninduced
O=C(c1ccc(F)c(S(=O)(=O)N2CCOCC2)c1)N1CCN(c2ncccn2)CC1,i,·,·,·,·,·,·,·,·
COc1ccc(OCCSc2nnc(C)n2-c2ccccc2)cc1,i,-6,i,-1.2,i,i,i,i,i
COc1ccc(-c2csc(NC(C)c3nc4cc(Cl)c(Cl)cc4n3CCOCCO)n2)cc1 (stereo not drawn),i,-6,i,0.39,i,-8.6*,32%*,i,40%*
CC(C)CN1CC(Br)C(=O)NC1=O (stereo not drawn),i,·,·,·,·,·,·,·,·
O=[N+]([O-])c1c(C(Cl)Cl)nn(-c2ccccc2)c1N1CCOCC1,i,-20,i,-0.17,i,i,·,·,·
COc1cc(C)ccc1OCCCOc1ccccc1Cl,i,-7,i,0.01,i,i,·,·,·
CCCCC(=O)Nc1cccc(-c2nc3ncccc3o2)c1,i,-23,i,-0.05,i,-11*,34%*,i,i
CC(=O)c1ccc(N=C2C(=O)Nc3ccccc32)cc1,i,-3,i,0.29,i,i,·,·,·
CC(NC(=O)c1cc2cc(Br)ccc2oc1=N)c1ccccc1 (stereo not drawn),i,-16,i,0.51,i,i,i,i,i
COc1ccc(NC(=O)CN2CCN(c3c(C)cccc3C)CC2)cc1,i,-8,i,0.65,i,i,i,i,i
CCOCCCn1c(SCc2ccccc2)nnc1-c1ccncc1,i,-1,i,-1.5,i,i,·,·,·
COc1ccc(NC(=O)CNC(=O)C23CC4CC(CC(C4)C2)C3)c(OC)c1,i,-15,i,-2,i,i,·,·,·
